Format in all cases: cell-based
In one assay the target is T1, TALK-1 (Homo sapiens, UniProt Q96T55).
T1 sequence (Q96T55 1-309): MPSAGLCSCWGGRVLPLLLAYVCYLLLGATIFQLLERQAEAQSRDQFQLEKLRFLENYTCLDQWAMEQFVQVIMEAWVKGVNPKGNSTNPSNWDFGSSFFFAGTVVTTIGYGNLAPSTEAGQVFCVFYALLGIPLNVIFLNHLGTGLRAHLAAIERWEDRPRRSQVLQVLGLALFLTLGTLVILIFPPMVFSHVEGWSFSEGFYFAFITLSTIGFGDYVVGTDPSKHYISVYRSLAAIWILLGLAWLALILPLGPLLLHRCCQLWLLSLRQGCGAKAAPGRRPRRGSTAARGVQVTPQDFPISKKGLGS
In words: Extended screening of K2P channels with BL-1249: TALK-1. As to conditions: result in words.

The next assay has as its target Kv1.5 (Homo sapiens, UniProt P22460). In words: BL-1249 on helix bundle-crossing gated channel Kv1.5. As to conditions: result in words.
For a further assay, the target named is Kv1.1 (Homo sapiens, UniProt Q09470). The experiment in a line: BL-1249 on helix bundle-crossing gated channel Kv1.1. As to conditions: result in words.
Chain of Kv1.1 (Q09470 whole entry): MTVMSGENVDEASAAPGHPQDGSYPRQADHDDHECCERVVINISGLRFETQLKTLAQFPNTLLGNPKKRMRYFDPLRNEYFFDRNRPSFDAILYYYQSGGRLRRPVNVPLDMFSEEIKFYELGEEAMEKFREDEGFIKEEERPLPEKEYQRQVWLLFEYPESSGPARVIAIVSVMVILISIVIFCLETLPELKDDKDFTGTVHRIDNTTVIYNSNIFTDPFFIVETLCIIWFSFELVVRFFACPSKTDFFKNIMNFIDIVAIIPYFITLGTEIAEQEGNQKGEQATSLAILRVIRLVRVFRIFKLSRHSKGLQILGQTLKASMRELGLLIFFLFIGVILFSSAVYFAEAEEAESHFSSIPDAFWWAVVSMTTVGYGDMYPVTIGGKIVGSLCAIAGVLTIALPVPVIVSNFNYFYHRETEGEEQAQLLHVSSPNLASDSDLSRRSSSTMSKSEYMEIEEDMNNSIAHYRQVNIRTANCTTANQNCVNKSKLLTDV
The next assay addresses T2, THIK-1 (Homo sapiens, UniProt Q9HB14).
T2 sequence (Q9HB14 1-408): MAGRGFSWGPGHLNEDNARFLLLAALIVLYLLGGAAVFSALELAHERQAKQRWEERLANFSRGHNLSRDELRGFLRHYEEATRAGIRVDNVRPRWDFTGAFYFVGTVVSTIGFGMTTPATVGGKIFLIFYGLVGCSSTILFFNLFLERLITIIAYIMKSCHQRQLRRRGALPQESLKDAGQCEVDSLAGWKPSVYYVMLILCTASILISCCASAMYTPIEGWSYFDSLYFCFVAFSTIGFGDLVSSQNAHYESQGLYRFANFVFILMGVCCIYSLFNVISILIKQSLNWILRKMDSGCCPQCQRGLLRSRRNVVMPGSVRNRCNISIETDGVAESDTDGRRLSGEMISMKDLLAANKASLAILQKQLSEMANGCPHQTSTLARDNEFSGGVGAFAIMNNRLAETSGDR
In words: Extended screening of K2P channels with BL-1249: THIK-1. The settings on record: result in words.

A further assay addresses T3, Kv3.1 (Homo sapiens, UniProt P48547).
T3 sequence (P48547 1-511): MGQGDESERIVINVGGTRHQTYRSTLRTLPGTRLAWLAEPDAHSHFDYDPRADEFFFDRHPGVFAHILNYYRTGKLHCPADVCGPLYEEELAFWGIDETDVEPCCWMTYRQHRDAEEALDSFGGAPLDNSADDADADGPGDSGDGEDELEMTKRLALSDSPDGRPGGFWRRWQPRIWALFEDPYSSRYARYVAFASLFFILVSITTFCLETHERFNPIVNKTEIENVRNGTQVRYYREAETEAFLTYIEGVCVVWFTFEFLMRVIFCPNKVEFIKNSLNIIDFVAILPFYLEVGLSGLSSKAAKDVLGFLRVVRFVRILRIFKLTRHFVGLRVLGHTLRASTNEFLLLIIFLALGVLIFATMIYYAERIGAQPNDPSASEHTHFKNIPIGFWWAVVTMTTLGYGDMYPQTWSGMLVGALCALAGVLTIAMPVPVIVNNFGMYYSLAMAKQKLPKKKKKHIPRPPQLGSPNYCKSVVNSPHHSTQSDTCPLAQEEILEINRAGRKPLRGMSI
In words: BL-1249 on helix bundle-crossing gated channel Kv3.1. As to conditions: result in words.

The target in another assay is T4, TALK-2 (Homo sapiens, UniProt Q96T54).
T4 sequence (Q96T54 1-332): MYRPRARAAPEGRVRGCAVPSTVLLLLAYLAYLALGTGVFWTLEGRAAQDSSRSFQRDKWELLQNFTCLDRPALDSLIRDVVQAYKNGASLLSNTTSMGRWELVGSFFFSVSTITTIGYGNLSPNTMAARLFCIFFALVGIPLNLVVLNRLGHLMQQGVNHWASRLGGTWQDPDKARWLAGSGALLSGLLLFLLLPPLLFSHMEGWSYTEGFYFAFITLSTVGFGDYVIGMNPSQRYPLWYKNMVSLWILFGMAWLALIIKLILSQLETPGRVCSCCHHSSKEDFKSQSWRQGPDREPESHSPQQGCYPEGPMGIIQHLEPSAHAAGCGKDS
The experiment in a line: TALK-2 currents in inside-out patches. The settings on record: result in words. The essentials:
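TALK-2 currents were recorded in inside-out patches from Xenopus oocytes. Fold activation was measured with 50 μM test compound or 1 mM 2-APB, applied at several intracellular pH values.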

A further assay relates to CNG channels. The experiment in a line: BL-1249 on CNG channels. The settings on record: result in words.
In a further assay the target is T5, TREK-2 (Homo sapiens, UniProt P57789).
T5 sequence (P57789 1-538): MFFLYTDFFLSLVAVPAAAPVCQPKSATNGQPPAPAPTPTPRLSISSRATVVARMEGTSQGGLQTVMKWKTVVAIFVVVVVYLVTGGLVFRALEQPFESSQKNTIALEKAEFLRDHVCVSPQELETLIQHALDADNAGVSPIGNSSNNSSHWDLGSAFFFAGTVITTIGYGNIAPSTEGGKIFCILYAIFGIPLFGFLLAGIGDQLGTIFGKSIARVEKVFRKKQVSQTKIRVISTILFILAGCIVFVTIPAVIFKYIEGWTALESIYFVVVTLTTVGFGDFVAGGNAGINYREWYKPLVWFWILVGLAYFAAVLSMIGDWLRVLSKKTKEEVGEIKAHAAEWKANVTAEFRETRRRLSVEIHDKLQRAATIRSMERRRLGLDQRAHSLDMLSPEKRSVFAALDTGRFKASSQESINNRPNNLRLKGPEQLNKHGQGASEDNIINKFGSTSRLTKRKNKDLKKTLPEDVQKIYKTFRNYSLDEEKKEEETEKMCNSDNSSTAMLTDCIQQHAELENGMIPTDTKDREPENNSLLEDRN
In words: TREK-2 channel currents, BL-1249 dose-response ± TEA or THexA. As to conditions: extended screening; result in words. The method, boiled down:
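TREK-2 concentration-response curves for test compound were run with and without intracellular blocker: 100 mM TEA (n ≥ 12) or 5 μM THexA (n ≥ 13). Inhibition of basal current by each blocker was also quantified.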

A further assay addresses T6, TRAAK (Homo sapiens, UniProt Q9NYG8).
T6 sequence (Q9NYG8 1-393): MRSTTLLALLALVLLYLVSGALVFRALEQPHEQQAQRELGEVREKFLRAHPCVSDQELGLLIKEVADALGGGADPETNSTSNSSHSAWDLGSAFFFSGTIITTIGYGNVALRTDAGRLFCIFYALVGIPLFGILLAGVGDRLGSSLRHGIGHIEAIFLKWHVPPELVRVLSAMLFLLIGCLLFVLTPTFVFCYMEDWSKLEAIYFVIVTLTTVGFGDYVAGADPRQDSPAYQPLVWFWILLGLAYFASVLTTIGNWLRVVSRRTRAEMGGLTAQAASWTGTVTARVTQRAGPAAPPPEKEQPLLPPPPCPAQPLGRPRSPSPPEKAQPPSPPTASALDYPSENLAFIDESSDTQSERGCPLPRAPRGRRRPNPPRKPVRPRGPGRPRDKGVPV
The experiment in a line: Extended screening of K2P channels with BL-1249: TRAAK. As to conditions: result in words.

Chain of Kv1.5 (P22460 whole entry): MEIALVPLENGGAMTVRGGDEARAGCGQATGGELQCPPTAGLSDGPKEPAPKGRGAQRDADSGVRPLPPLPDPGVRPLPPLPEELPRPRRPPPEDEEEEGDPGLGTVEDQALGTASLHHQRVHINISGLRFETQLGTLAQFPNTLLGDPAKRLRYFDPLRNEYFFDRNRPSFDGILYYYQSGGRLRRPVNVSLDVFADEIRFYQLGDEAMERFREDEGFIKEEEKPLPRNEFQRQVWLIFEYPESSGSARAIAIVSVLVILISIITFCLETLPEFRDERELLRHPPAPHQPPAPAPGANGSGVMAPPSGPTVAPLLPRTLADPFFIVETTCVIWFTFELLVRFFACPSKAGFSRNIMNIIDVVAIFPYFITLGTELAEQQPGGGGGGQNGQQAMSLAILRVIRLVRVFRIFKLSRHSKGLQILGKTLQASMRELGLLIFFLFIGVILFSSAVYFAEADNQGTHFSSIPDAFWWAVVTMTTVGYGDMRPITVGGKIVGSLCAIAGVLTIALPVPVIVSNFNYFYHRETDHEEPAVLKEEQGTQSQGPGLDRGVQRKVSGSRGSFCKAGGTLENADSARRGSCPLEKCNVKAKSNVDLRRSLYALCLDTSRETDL

For `c1ccc(-c2nn[nH]n2)c(Nc2cccc3c2CCCC3)c1` [BL-1249], the “activation of TALK-1” value at TALK-1 is reported as “potent activation”. In addition, the “activation of Kv1.5” value on Kv1.5 is reported as “not activated”. Moreover, the “activation of Kv1.1” value at Kv1.1 is reported as “not activated”. Besides, on THIK-1, the “activation of THIK-1” value is given as “potent activation”. Further, the “activation of Kv3.1” value at Kv3.1 is listed as “not activated”. Further, the “activation of TALK-2” value at TALK-2 (extended screening) was “potent activation”. Also, at TALK-2 (lowering pHi to 5, 50 μM BL-1249 or 1 mM 2-APB), the “pH dependence of TALK-2 activation” value is given as “potency dropped strongly”. Besides, in the assay on CNG channels, the “activation of CNG channels” value was “not activated”. Besides, the “activation of TREK-2” value at TREK-2 is “potent activation”. For the same compound, on TRAAK, the “activation of TRAAK” value is given as “potent activation”.

For the origin of these results see paper PMC6982535 (Science (New York, N.Y.), 2019).
